In ChEMBL document CHEMBL1121653, “Potential pancreatic imaging agents. Tellurium-123m labeled DL-alpha-amino-gamma-(phenyltelluro)butyric acid” (J Med Chem, 1981):

Experiments:
Rattus norvegicus [1] = test: Compound was evaluated for the distribution of radioactivity in female rat pancreas at time interval 60 minutes following intravenous administration of [123mTe]- Labeled-DL-cu-Amino-r-( phenyltel1uro) butyric Acid, expressed as mean dose per gram of t; assay type: ADME, organism-based; settings: in vivo, 1 h
Outline: (§1)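 Female Fischer 344 rats, 10–12 weeks old (180–210 g), fed ad libitum, given the 123mTe-labeled amino acid through a lateral tail vein under ether anesthesia. The basic solution was neutralized to pH ~8 with 1 N HCl and filtered (0.22 μm) before injection. Rats were decapitated at 30 min, 60 min, 4 h or 24 h. Organs were rinsed in saline and weighed, and radioactivity was counted on a Ge(Li) analyzer. Values are %dose/g, mean ± SD of 3 rats.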

Rattus norvegicus [2] = test: Compound was evaluated for the distribution of radioactivity in female rat pancreas at time interval 30 minutes following intravenous administration of [123mTe]- Labeled-DL-cu-Amino-r-( phenyltel1uro) butyric Acid, expressed as mean dose per gram of t; assay type: ADME, organism-based; settings: in vivo, 0.5 h; outline: as §1
Rattus norvegicus [3] = test: Compound was evaluated for the distribution of radioactivity in female rat blood at time interval 4 hours following intravenous administration of [123mTe]- Labeled-DL-cu-Amino-r-( phenyltel1uro) butyric Acid, expressed as mean dose per gram of tissue; assay type: ADME, organism-based; settings: in vivo; outline: as §1
Rattus norvegicus [4] = test: Compound was evaluated for the distribution of radioactivity in female rat pancreas at time interval 24 hours following intravenous administration of [123mTe]- Labeled-DL-cu-Amino-r-( phenyltel1uro) butyric Acid, expressed as mean dose per gram of tissue; assay type: ADME, organism-based; settings: in vivo; outline: as §1
Rattus norvegicus [5] = test: Compound was evaluated for the distribution of radioactivity in female rat kidneys at time interval 60 minutes following intravenous administration of [123mTe]- Labeled-DL-cu-Amino-r-( phenyltel1uro) butyric Acid, expressed as mean dose per gram of ti; assay type: ADME, organism-based, Kidney; settings: in vivo, 1 h; outline: as §1
Rattus norvegicus [6] = test: Compound was evaluated for the distribution of radioactivity in female rat kidneys at time interval 24 hours following intravenous administration of [123mTe]- Labeled-DL-cu-Amino-r-( phenyltel1uro) butyric Acid, expressed as mean dose per gram of tiss; assay type: ADME, organism-based, Kidney; settings: in vivo; outline: as §1
Rattus norvegicus [7] = test: Compound was evaluated for the distribution of radioactivity in female rat kidneys at time interval 30 minutes following intravenous administration in kidneys of [123mTe]- Labeled-DL-cu-Amino-r-( phenyltel1uro) butyric Acid, expressed as mean dose per; assay type: ADME, organism-based, Kidney; settings: in vivo, 0.5 h; outline: as §1
Rattus norvegicus [8] = test: Compound was evaluated for the distribution of radioactivity in female rat liver at time interval 30 minutes following intravenous administration of [123mTe]- Labeled-DL-cu-Amino-r-( phenyltel1uro) butyric Acid, expressed as mean dose per gram of tiss; assay type: ADME, organism-based; settings: in vivo, 0.5 h; outline: as §1
Rattus norvegicus [9] = test: Compound was evaluated for the distribution of radioactivity in female rat liver at time interval 60 minutes following intravenous administration of [123mTe]- Labeled-DL-cu-Amino-r-( phenyltel1uro) butyric Acid, expressed as mean dose per gram of tiss; assay type: ADME, organism-based; settings: in vivo, 1 h; outline: as §1
Rattus norvegicus [10] = test: Compound was evaluated for the distribution of radioactivity in female rat spleen at time interval 30 minutes following intravenous administration of [123mTe]- Labeled-DL-cu-Amino-r-( phenyltel1uro) butyric Acid, expressed as mean dose per gram of tis; assay type: ADME, organism-based; settings: in vivo, 0.5 h; outline: as §1
Rattus norvegicus [11] = test: Compound was evaluated for the distribution of radioactivity in female rat kidneys at time interval 4 hours following intravenous administration of [123mTe]- Labeled-DL-cu-Amino-r-( phenyltel1uro) butyric Acid, expressed as mean dose per gram of tissu; assay type: ADME, organism-based, Kidney; settings: in vivo; outline: as §1
Rattus norvegicus [12] = test: Compound was evaluated for the distribution of radioactivity in female rat blood at time interval 60 minutes following intravenous administration of [123mTe]- Labeled-DL-cu-Amino-r-( phenyltel1uro) butyric Acid, expressed as mean dose per gram of tiss; assay type: ADME, organism-based; settings: in vivo, 1 h; outline: as §1
Rattus norvegicus [13] = test: Compound was evaluated for the distribution of radioactivity in female rat pancreas at time interval 4 hours following intravenous administration of [123mTe]- Labeled-DL-cu-Amino-r-( phenyltel1uro) butyric Acid, expressed as mean dose per gram of tiss; assay type: ADME, organism-based; settings: in vivo; outline: as §1
Rattus norvegicus [14] = test: Compound was evaluated for the distribution of radioactivity in female rat liver at time interval 24 hours following intravenous administration of [123mTe]- Labeled-DL-cu-Amino-r-( phenyltel1uro) butyric Acid, expressed as mean dose per gram of tissue; assay type: ADME, organism-based; settings: in vivo; outline: as §1
Rattus norvegicus [15] = test: Compound was evaluated for the distribution of radioactivity in female rat spleen at time interval 60 minutes following intravenous administration of [123mTe]- Labeled-DL-cu-Amino-r-( phenyltel1uro) butyric Acid, expressed as mean dose per gram of tis; assay type: ADME, organism-based; settings: in vivo, 1 h; outline: as §1
Rattus norvegicus [16] = test: Compound was evaluated for the distribution of radioactivity in female rat spleene at time interval 24 hours following intravenous administration of [123mTe]- Labeled-DL-cu-Amino-r-( phenyltel1uro) butyric Acid, expressed as mean dose per gram of tiss; assay type: ADME, organism-based, Spleen; settings: in vivo; outline: as §1
Rattus norvegicus [17] = test: Compound was evaluated for the distribution of radioactivity in female rat spleen at time interval 4 hours following intravenous administration of [123mTe]- Labeled-DL-cu-Amino-r-( phenyltel1uro) butyric Acid, expressed as mean dose per gram of tissue; assay type: ADME, organism-based; settings: in vivo; outline: as §1
Rattus norvegicus [18] = test: Compound was evaluated for the distribution of radioactivity in female rat liver at time interval 4 hours following intravenous administration of [123mTe]- Labeled-DL-cu-Amino-r-( phenyltel1uro) butyric Acid, expressed as mean dose per gram of tissue; assay type: ADME, organism-based; settings: in vivo; outline: as §1
Rattus norvegicus [19] = test: Compound was evaluated for the distribution of radioactivity in female rat blood at time interval 30 minutes following intravenous administration of [123mTe]- Labeled-DL-cu-Amino-r-( phenyltel1uro) butyric Acid, expressed as mean dose per gram of tiss; assay type: ADME, organism-based; settings: in vivo, 0.5 h; outline: as §1
Rattus norvegicus [20] = test: Compound was evaluated for the distribution of radioactivity in female rat blood at time interval 24 hours following intravenous administration of [123mTe]- Labeled-DL-cu-Amino-r-( phenyltel1uro) butyric Acid, expressed as mean dose per gram of tissue; assay type: ADME, organism-based; settings: in vivo; outline: as §1

For `NC(CC[Te]c1ccccc1)C(=O)O` (stereo not given), the Dose (Rattus norvegicus [1]) was 0.654%, the Dose (Rattus norvegicus [2]) was 0.206% and the Dose (Rattus norvegicus [3]) was 0.451%. For the same compound, the Dose (Rattus norvegicus [4]) was 0.334%, the Dose (Rattus norvegicus [5]) was 2.628% and the Dose (Rattus norvegicus [6]) was 1.489%. The Dose (Rattus norvegicus [7]) was 1.019%, the Dose (Rattus norvegicus [8]) was 0.32% and the Dose (Rattus norvegicus [9]) was 0.534%. It also gave a Dose (Rattus norvegicus [10]) of 0.129%, a Dose (Rattus norvegicus [11]) of 2.169% and a Dose (Rattus norvegicus [12]) of 0.497%. It also gave a Dose (Rattus norvegicus [13]) of 0.434%, a Dose (Rattus norvegicus [14]) of 2.139% and a Dose (Rattus norvegicus [15]) of 0.238%. It also gave a Dose (Rattus norvegicus [16]) of 0.28%, a Dose (Rattus norvegicus [17]) of 0.234% and a Dose (Rattus norvegicus [18]) of 1.046%. For the same compound, the Dose (Rattus norvegicus [19]) was 0.208% and the Dose (Rattus norvegicus [20]) was 0.485%.
